Active and inactive are the calls of the source. The rule behind the calls is not given here.
Legend:
Mus musculus [1] = assay: Inhibition of fasting-induced refeeding in 18 hrs fasted C57Bl/6J mouse at 50 mg/kg, ip administered as single dose 30 mins prior to refeeding measured up to 16 hrs; format: functional, organism-based
Mus musculus [2] = assay: Toxicity in 18 hrs fasted C57Bl/6J mouse model of fasting-induced refeeding assessed as hypolocomotion at 50 mg/kg, ip administered as single dose 30 mins prior to refeeding measured after 24 hrs; format: organism-based; details: in vivo
Mus musculus [3] = assay: Ex vivo inhibition of FP-TAMRA probe binding to carboxylesterase in mouse liver at 3 to 50 mg/kg, ip after 4 hrs by gel-based competitive activity based protein profiling assay; format: functional, organism-based
[4] = biological target: T1, Diacylglycerol lipase-alpha (Homo sapiens, UniProt Q9Y4D2); assay: Inhibition of full length recombinant human DAGLalpha expressed in HEK293T cell membranes using PNP butyrate as substrate by colorimetric assay; parameters: species or system HEK-293T
T1 sequence (Q9Y4D2 whole entry): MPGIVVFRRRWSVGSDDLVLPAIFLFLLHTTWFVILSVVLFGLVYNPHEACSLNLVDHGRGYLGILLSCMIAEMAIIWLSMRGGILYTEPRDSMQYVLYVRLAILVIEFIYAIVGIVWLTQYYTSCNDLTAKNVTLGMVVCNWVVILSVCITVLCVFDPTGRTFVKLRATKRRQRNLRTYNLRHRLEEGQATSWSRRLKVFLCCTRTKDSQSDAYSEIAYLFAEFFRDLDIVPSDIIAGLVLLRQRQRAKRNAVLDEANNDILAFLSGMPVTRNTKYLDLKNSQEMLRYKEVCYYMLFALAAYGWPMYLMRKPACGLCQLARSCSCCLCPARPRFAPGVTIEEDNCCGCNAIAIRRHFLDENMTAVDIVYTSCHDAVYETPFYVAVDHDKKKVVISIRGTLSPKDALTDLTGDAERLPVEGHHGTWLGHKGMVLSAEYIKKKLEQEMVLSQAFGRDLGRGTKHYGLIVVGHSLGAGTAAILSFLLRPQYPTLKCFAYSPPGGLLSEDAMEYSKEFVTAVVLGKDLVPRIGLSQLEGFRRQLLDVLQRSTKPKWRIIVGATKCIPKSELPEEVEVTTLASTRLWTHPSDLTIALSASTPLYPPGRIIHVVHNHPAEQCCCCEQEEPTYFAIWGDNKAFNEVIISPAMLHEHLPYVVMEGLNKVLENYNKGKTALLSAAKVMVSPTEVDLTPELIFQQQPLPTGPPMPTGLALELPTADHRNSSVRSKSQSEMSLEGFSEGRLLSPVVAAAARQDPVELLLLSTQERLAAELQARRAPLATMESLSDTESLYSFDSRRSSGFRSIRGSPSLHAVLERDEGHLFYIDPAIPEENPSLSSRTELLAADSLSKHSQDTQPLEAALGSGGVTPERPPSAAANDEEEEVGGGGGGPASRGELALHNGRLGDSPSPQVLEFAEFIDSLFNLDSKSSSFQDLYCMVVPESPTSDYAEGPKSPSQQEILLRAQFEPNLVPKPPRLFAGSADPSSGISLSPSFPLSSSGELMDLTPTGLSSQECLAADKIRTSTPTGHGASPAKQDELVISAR
Summary of the method: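 Membranes from HEK293T cells transiently transfected with human DAGLα (PEI transfection, harvested at 72 h), used at 0.05 µg/µL final protein in 50 mM HEPES pH 7.2. Activity was read colorimetrically from para-nitrophenylbutyrate hydrolysis. n = 4, mean ± SEM.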

[5] = biological target: T2, Monoacylglycerol lipase ABHD6 (Homo sapiens, UniProt Q9BV23); assay: Inhibition of human ABHD6 using 2-AG as natural substrate by fluorescence based assay
T2 sequence (Q9BV23 whole entry): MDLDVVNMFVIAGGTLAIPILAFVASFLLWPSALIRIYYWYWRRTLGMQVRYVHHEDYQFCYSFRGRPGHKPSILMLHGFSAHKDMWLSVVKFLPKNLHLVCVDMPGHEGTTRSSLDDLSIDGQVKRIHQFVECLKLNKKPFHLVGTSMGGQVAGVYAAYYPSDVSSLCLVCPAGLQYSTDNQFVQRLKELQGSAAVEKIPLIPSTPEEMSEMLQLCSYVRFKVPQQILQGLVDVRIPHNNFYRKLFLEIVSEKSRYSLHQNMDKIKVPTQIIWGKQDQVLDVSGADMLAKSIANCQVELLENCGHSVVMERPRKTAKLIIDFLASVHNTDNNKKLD
Summary of the method: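 Coupled fluorescence assay: 2-AG hydrolysis detected via glycerol kinase, glycerol-3-phosphate oxidase and HRP (0.2 U/mL each), 0.125 mM ATP and 10 µM Amplifu Red. Conditions: 25 µM 2-AG, 0.5% acetonitrile, 5% DMSO, ABHD6 membrane protein 40 µg/mL final. n = 4.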

[6] = biological target: T1, Diacylglycerol lipase-alpha; assay: Inhibition of recombinant human DAGLalpha expressed in HEK293T cell membranes overexpressing MAGL using natural substrate 1-stearoyl-2-arachidonoly-sn-glycerol by fluorescence based assay; parameters: species or system HEK-293T
Summary of the method: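 Real-time coupled fluorescence readout of glycerol release from hDAGLα-transfected HEK293T membranes (50 µg/mL final protein) with 100 µM SAG substrate. Added: 5 µg/mL MAGL-overexpressing membranes, 0.0075% (w/v) Triton X-100, 0.2 U/mL each glycerol kinase, glycerol-3-phosphate oxidase and HRP, 0.125 mM ATP, 10 µM Amplifu Red, 5% DMSO. n = 4.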

[7] = biological target: T3, Diacylglycerol lipase-alpha (Mus musculus, UniProt Q6WQJ1); assay: Inhibition of MB064 probe binding to DAGLalpha in mouse brain membrane proteome preincubated for 30 mins followed by MB064 probe addition measured after 20 mins by gel-based competitive activity based protein profiling assay; format: cell membranes
T3 sequence (Q6WQJ1 whole entry): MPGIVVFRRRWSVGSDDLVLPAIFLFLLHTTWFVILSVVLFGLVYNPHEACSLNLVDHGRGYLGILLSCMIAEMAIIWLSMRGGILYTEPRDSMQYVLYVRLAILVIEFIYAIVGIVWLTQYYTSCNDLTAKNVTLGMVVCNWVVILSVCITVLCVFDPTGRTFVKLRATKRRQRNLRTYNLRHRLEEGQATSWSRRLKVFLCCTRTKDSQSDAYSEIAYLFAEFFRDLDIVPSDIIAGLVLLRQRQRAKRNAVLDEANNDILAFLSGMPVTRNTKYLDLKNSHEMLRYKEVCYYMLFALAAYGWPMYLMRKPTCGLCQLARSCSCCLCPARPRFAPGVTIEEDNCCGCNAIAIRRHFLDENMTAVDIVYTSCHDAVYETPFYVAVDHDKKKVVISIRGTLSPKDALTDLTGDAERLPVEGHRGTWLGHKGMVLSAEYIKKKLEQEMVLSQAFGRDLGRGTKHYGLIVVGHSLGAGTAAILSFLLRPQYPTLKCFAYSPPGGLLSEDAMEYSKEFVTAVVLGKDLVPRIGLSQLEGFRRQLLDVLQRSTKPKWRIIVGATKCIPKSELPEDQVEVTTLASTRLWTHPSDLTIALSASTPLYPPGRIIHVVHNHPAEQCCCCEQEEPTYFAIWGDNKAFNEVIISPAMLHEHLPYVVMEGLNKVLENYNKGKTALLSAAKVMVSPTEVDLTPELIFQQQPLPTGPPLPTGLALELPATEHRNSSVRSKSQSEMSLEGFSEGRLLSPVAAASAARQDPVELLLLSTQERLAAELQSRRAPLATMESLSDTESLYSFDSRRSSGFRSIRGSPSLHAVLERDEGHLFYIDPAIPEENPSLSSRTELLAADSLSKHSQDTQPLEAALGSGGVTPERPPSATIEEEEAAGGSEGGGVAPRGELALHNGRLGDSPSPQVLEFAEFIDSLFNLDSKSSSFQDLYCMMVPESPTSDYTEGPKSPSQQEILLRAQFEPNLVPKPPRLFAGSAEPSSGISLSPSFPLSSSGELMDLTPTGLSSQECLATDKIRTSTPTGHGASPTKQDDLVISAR
Summary of the method: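 Mouse brain membrane proteome (2 mg/mL) preincubated with inhibitor or DMSO vehicle for 30 min at r.t., then labelled with MB064 at 250 nM final for 20 min at r.t. and quenched in Laemmli buffer. Fluorescent bands were quantified against vehicle set to 100%, and IC50 was taken from a variable-slope log(inhibitor) vs normalized response fit. n = 3.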

[8] = biological target: T4, Diacylglycerol lipase-beta (Mus musculus, UniProt Q91WC9); assay: Inhibition of recombinant mouse DAGLbeta expressed in HEK293T cell membranes using PNP butyrate as substrate by colorimetric assay; parameters: species or system HEK-293T
T4 sequence (Q91WC9 whole entry): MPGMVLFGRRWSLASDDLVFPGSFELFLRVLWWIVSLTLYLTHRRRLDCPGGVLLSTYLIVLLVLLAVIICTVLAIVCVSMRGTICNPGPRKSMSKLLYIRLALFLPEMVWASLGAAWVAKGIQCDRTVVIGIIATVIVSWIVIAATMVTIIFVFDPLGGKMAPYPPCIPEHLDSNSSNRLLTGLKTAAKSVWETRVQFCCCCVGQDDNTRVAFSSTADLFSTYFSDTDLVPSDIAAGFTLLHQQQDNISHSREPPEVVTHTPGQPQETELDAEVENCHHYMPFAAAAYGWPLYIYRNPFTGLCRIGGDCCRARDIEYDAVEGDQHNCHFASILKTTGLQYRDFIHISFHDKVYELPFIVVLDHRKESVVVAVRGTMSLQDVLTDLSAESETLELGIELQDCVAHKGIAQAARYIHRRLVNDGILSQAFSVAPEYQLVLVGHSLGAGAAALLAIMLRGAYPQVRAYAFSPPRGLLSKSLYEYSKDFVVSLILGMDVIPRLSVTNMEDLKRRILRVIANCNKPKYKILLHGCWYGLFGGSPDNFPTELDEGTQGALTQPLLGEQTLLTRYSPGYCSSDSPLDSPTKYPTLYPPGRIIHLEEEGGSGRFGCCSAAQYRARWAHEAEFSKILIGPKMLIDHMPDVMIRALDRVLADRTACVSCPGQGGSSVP
Summary of the method: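 Membranes from HEK293T cells transiently transfected with mouse DAGLβ. Activity was read colorimetrically as hydrolysis of para-nitrophenylbutyrate surrogate substrate over a concentration range of inhibitor. n = 4, mean ± SEM.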

[9] = biological target: T5, Diacylglycerol lipase-alpha (Homo sapiens) (UniProt Q9Y4D2); assay: Inhibition of DH379 probe binding to full length recombinant human DAGLalpha expressed in HEK293T cell membranes at 0.1 to 10000 nM after 30 mins by gel-based competitive activity based protein profiling assay; details: HEK-293T
T5 sequence (whole entry): T1 sequence (Q9Y4D2 whole entry)
Summary of the method: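 Membranes from HEK293T cells transiently transfected with human DAGLα were preincubated with inhibitor, then labelled with DAGL-tailored probe DH379 (1 μM, 30 min). Readout was fluorescent SDS gel. Band intensity was normalized to vehicle (100%) and fitted with a variable-slope dose-response curve. n = 3.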

[10] = biological target: T6, Diacylglycerol lipase-beta (Homo sapiens) (UniProt Q8NCG7); assay: Inhibition of DH379 probe binding to full length recombinant human DAGLbeta expressed in HEK293T cell membranes at 0.1 to 10000 nM after 30 mins by gel-based competitive activity based protein profiling assay; details: HEK-293T
T6 sequence (whole entry): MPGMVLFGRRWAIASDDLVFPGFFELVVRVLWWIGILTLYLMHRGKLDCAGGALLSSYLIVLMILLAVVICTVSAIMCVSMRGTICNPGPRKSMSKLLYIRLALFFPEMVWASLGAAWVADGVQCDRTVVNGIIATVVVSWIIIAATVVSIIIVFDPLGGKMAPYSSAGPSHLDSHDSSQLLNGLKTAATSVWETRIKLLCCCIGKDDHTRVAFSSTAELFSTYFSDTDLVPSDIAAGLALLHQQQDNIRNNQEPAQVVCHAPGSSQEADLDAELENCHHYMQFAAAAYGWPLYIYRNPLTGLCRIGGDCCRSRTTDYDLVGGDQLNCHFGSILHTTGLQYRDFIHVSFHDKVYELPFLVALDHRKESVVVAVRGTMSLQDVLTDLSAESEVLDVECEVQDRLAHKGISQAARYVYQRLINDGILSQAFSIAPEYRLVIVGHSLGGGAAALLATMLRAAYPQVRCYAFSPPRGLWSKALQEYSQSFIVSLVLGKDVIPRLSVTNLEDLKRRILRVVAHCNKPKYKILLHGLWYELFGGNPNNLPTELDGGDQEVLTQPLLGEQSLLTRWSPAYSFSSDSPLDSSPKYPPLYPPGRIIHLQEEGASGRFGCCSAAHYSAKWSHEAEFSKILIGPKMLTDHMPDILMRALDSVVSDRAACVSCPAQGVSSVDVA
Summary of the method: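 HEK293T cells transiently transfected with full-length human DAGLβ cDNA (PEI:DNA 3:1), harvested at 72h; membrane fraction diluted to 1 mg/mL protein. Inhibitor-treated membranes were labelled with DAGL-tailored probe DH379 (1 μM, 30 min), then run on fluorescent SDS-PAGE. Band intensity was normalised to vehicle (100%), and IC50 was fitted to log(inhibitor) vs normalised response with variable slope; n = 3.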

[11] = biological target: T1, Diacylglycerol lipase-alpha; assay: Inhibition of HT-01 probe binding to recombinant human DAGLalpha expressed in HEK293T cell membrane proteomes preincubated for 30 mins followed by HT-01 probe addition measured after 30 mins by gel-based competitive activity based protein profiling assay; format: cell membranes, HEK-293T

IC50 [4] [µM]	IC50 [8] [µM]	Compound	IC50 [5] [µM]	IC50 [6] [µM]	other results
–	–	C/C=C/C=O [CROTONALDEHYDE]	–	–	inhibition (Mus musculus [1]): Active; Activity (Mus musculus [2]): Toxic; inhibition (Mus musculus [3]): Active
–	–	C/C=C/[C@@H](O)C#N	–	–	inhibition (Mus musculus [1]): Active; Activity (Mus musculus [2]): Toxic; inhibition (Mus musculus [3]): Active
0.0251	0.0794	O=C(N1CCCCC1Cc1ccccc1)n1cc(C(O)(c2ccccc2)c2ccccc2)nn1 (configuration not stated)	0.0398	–	–
0.00251	0.0126	O=C(N1CCCCC1Cc1ccccc1)n1ncc(C(O)(c2ccccc2)c2ccccc2)n1 (configuration not stated)	0.02	–	inhibition [9]: Active; inhibition [10]: Active
0.0631	12.6	CCC1CCCCN1C(=O)n1ncc(C(O)(c2ccccc2)c2ccccc2)n1 (configuration not stated)	–	–	–
0.02	20	CCC1CCCCN1C(=O)n1cc(-c2ccc(-c3ccccc3)cc2)nn1 (configuration not stated)	–	–	–

Compound	IC50 [4] [µM]	IC50 [8] [µM]	IC50 [5] [µM]	IC50 [6] [µM]	other results
O=C(N1CCCC[C@H]1Cc1ccccc1)n1cc(-c2ccc(-c3ccccc3)cc2)nn1	0.0398	–	0.631	0.794	IC50 [7]: 0.631 µM
O=C(N1CCCCC1Cc1ccccc1)n1cc(-c2ccc(-c3ccccc3)cc2)nn1 (racemic)	0.00126 to 0.00631	–	0.0398	0.126	IC50 [11]: 2.3 µM; inhibition [9]: Active; inhibition [10]: Active
O=C(N1CCCC[C@@H]1Cc1ccccc1)n1cc(-c2ccc(-c3ccccc3)cc2)nn1	0.000794	–	0.00251	0.0251	IC50 [7]: 0.00794 µM

— ChEMBL document CHEMBL3877306, “Triazole Ureas Act as Diacylglycerol Lipase Inhibitors and Prevent Fasting-Induced Refeeding” (J Med Chem, 2017)
